In ChEMBL document CHEMBL1121502, “Antiallergy activity of 10-oxo-10-H-pyridazino[6,1-b]quinazoline-2-carboxylic acids” (1980):

Tests used:
Assay type in all cases: functional
[1] = tested on: Rattus norvegicus; test: Antiallergic activity is evaluated for its ability to inhibit reaginic passive cutaneous anaphylaxis (PCA) in rats dosed at 0.5 mg/kg intravenously; conditions: route intravenous
Outline: (§1)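 Antiserum dilutions were injected intradermally at several back sites. 48 h later, rats were challenged i.v. with 1 mg ovalbumin in 1 mL saline containing 0.25% Evans blue. Diameter was plotted against relative antiserum concentration, and the least-squares line was extrapolated to zero antiserum. Groups of five animals were used.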

[2] = tested on: Rattus norvegicus; test: Antiallergic activity is evaluated for its ability to inhibit reaginic passive cutaneous anaphylaxis (PCA) in rats dosed at 5 mg/kg intravenously; conditions: ip, in the assay text read “intraperitoneally” for “intravenously”; outline: as §1
[3] = tested on: Rattus norvegicus; test: Antiallergic activity is evaluated for its ability to inhibit reaginic passive cutaneous anaphylaxis (PCA) in rats dosed intravenously; conditions: iv; outline: as §1
[4] = tested on: Rattus norvegicus; test: Antiallergy activity is evaluated for its ability to inhibit passive cutaneous anaphylaxis (PCA) in rats, dosed perorally; conditions: po; outline: as §1
[5] = tested on: Rattus norvegicus; test: Antiallergic activity is evaluated for its ability to inhibit reaginic passive cutaneous anaphylaxis (PCA) in rats dosed perorally; conditions: po; outline: as §1
[6] = tested on: Rattus norvegicus; test: Antiallergic activity is evaluated for its ability to inhibit reaginic passive cutaneous anaphylaxis (PCA) in rats dosed intravenously; Value ranges from 1-2; conditions: iv; outline: as §1

Structure (SMILES)	inhibition in vivo at 0.5 mg/kg [1] [%]	inhibition in vivo at 5 mg/kg [2] [%]	other results
O=C(O)c1ccc2nc3ccccc3c(=O)n2n1	76		
Cc1ccc2nc3ccc(C(=O)O)nn3c(=O)c2c1	0		
O=C(O)c1ccc2nc3ccc(Cl)cc3c(=O)n2n1	91		
O=C(O)c1ccc2c(=O)n3nc(Cl)ccc3nc2c1		0	
Cc1ccc2nc3ccc(C(=O)O)cn3c(=O)c2c1			ED50 [3]: 0.05 mg/kg; ED50 [4]: 0.7 mg/kg
O=C1c2ccccc2S(=O)(=O)c2cc(-c3nn[nH]n3)ccc21 [DOXANTRAZOLE]			ED50 [3]: 1 mg/kg; ED50 [5]: 5 mg/kg
COC(=O)c1ccc2c(=O)n3nc(Cl)ccc3nc2c1		0	
O=C(O)c1ccc2nc3ccc(Cl)nn3c(=O)c2c1		0	
Cc1ccc2c(=O)n3nc(C(=O)O)ccc3nc2c1	32		
O=C(O)c1ccc2nc3cc4ccccc4cc3c(=O)n2n1	36		
COC(=O)c1ccc2nc3ccc(Cl)nn3c(=O)c2c1		6	
COc1ccc2nc3ccc(C(=O)O)nn3c(=O)c2c1	8		
O=C([O-])c1cc(=O)c2c(OCC(O)COc3cccc4oc(C(=O)[O-])cc(=O)c34)cccc2o1.[Na+].[Na+] [CROMOLYN SODIUM]			ED50 [6]: 1 mg/kg
